Source: PubChem
MrgX1 antagonist – human MrgX1 receptor antagonism, primary screen; 310,000 compounds, 1.3% hits; AID 588676; Q96LB2; B-score at 10 µM; MRGX1-HEK293 calcium flux, Fluo-4, BAM8-22 antagonism; stronger effect = lower value;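 active = calcium-response B-score plate-corrected more than 3 library SD below zero, starting fluorescence within 5 deviations, no agonist response on first addition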;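 also: peak minus trough fluorescence over baseline after final BAM8-22 challenge near maximal dose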
Target sequence (Q96LB2 whole entry, looked up): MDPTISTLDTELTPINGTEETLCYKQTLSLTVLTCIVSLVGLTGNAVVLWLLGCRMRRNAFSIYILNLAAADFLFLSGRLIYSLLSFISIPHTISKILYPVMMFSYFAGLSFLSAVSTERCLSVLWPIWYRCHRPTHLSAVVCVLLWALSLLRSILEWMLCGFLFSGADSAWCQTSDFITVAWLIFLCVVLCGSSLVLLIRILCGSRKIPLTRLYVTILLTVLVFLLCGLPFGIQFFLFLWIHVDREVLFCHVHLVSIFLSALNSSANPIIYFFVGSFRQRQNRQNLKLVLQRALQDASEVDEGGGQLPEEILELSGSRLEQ
MrgX1 ag – human MrgX1 receptor agonism, primary screen | Q96LB2 | MrgX1-HEK293 cells, Fluo-4 calcium fluorescence, agonist mode; stronger effect = higher value | B-score at 10 µM | 310,000 compounds, 0.44% hits;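 active = calcium response B-score plate-corrected fluorescence ratio at least 3 library SD, with starting fluorescence B-score inside 5 SD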
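Material: MrgX1-expressing HEK293 cells; input: 15,000 cells per well; doses: test compound given as first of three sequential additions; schedule: overnight plating before 1 h dye loading; technique: Fluo-4 NW calcium-flux fluorescence, kinetic read; evaluation: baseline-normalised fluorescence change ratio, B-scored; control set: plate-wise positive and negative controls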
RGS4 pot – potentiators or activators of RGS4; HEK293 M3R/inducible RGS4, carbachol calcium flux Fluo4; stronger effect = lower value; B-score at 10 µM; 310,000 compounds, 0.92% hits; AID 463111;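 active = B-score of the integrated calcium signal more than 4 SD below the library mean, with starting fluorescence not abnormally high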;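 also: negative B-score means reduced calcium response which marks RGS4 activation or potentiation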
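test system = HEK293 cells with stable M3R and inducible RGS4 | schedule = recording 10 s baseline at 1 Hz, 100 s post-agonist | technique = Fluo4-AM (2 µM) calcium-flux fluorescence, kinetic read | measure = Agonist-evoked peak-minus-minimum fluorescence over baseline, integrated ratio, B score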
MrgX1 PAM – allosterically activates human MrgX1 receptor signaling; B-score at 10 µM; Q96LB2; MrgX1-HEK293, Fluo-4 calcium flux, FDSS; stronger effect = higher value; 310,000 compounds, 0.63% hits;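 active = plate-corrected calcium response at least 3 library SD above typical, normal starting fluorescence, not activating the receptor alone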;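 also: compound read alongside a low EC10 to EC30 dose of BAM8-22 agonist; peak minus trough fluorescence over baseline measured at the second addition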
RGS4 inh – inhibitors of human RGS4 | P49798 | HEK293 M3R/RGS4 inducible, Fluo-4 calcium flux; stronger effect = higher value; triggered by carbachol at its EC20 | B-score at 10 µM | 310,000 compounds, 0.45% hits | AID 463165;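 active = B-score, a plate-corrected calcium signal, over three deviations above library mean, with baseline fluorescence within five deviations of library mean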;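 also: RGS4 expression induced by doxycycline in cells with stable M3 receptor; B-score is computed from the integrated fluorescence ratio over baseline after carbachol; higher B-score means a larger calcium signal and so more RGS4 inhibition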
Target sequence (P49798 whole entry, looked up): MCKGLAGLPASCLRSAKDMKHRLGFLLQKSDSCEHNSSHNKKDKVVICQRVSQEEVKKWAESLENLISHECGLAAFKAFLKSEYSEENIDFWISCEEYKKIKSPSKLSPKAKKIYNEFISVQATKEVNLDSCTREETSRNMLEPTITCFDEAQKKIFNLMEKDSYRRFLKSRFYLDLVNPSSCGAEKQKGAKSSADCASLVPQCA
Numbers without * were called inactive; i = inactive; . = no result given. An excerpt weighted towards active compounds, which were near 3.5% of everything screened.

SMILES	MrgX1 antagonist	MrgX1 ag	RGS4 pot	MrgX1 PAM	RGS4 inh
COc1ccc(NC(=S)NC(=O)C2CCCCC2)cc1	i	i	i	i	i
COc1ccc(OC)c2nc(-c3ccc4c(c3)OCO4)ccc12	i	i	i	i	i
C(#Cc1ccccc1)C[N+]1(CC#Cc2ccccc2)CCCC1	i	i	-8.05*	i	i
COc1ccc(-n2c3c(cc(C(=O)N4CCC(C)CC4)c2=O)C(=O)CC(C)(C)C3)cc1	i	i	i	i	i
CCn1nc(NS(=O)(=O)c2ccccc2[N+](=O)[O-])c2cc3ccc(C)cc3nc21	i	i	i	9.19*	i
CC(C)(O)C(=O)NNC(=S)NCc1ccco1	-5.35*	i	i	i	i
Cc1ccc(/C=C2\SC(N3CCCC3)=NC2=O)cc1	i	i	i	i	i
CCC(=O)OCCNc1cc(SCCC(=O)OC)c2nonc2c1[N+](=O)[O-]	i	i	i	i	i
COc1cccc(OC)c1C(=O)NC(=S)NCc1cccnc1	i	i	i	i	i
Cc1cccc2c1ncc1c(=O)n(-c3ccccc3)[nH]c12	i	i	i	i	i
COC(=O)N/N=C/c1c(C)c(C(=O)c2ccc(F)cc2)n2ccccc12	i	i	i	i	i
C=CCn1c(COc2cc(C)ccc2C(C)C)nnc1SCC(=O)c1c(N)n(C)c(=O)n(C)c1=O	-4.74*	i	i	i	i
NC(=O)c1coc(-c2ccccc2)n1	i	i	-7.09*	i	i
COc1c2c(nc3occc13)C(CC=C(C)C)(OC)C(=O)C=C2 (centres undefined)	i	i	i	12.3*	i
COc1ccc(/C=C2\SC(=S)N(NS(=O)(=O)c3ccc(C)cc3)C2=O)c(OC)c1	i	i	-8.19*	i	i
O=C(NCCN1CCOCC1)c1ccc2c(c1)N(Cc1ccc(Cl)cc1)C(=O)CS2	i	i	-7.26*	i	i
COC(=O)c1ccc(/C=N/OCC(=O)NCc2ccc(F)cc2)cc1	-5.36*	i	i	i	i
FC(F)(F)c1cccc(NC(=S)Nc2ccc(Cl)c(Cl)c2)c1	-8.45*	i	i	i	i
COc1ccc(OC)c(-c2cc(C(=O)NCc3ccc(Cl)cc3)no2)c1	i	i	i	i	i
CCOCCCNC(=O)C(Cc1ccccc1)NS(=O)(=O)c1ccc2c(c1)c(=O)n(C)c(=O)n2C (centres undefined)	-5.78*	i	i	i	i
O=C(CCSc1ccccc1)NC1CCCCCC1	i	i	i	i	i
CCc1c(C)nc2cc(-c3ccc(Cl)cc3)[nH]n2c1=O	i	i	i	i	i
O=C(c1ccco1)N1N=C(c2cccs2)CC1c1cc([N+](=O)[O-])ccc1O (centres undefined)	i	i	i	7.11*	i
CCCSc1ccc([C@H]2N[C@@](C)(C(=O)OC)[C@H]3C(=O)N(C)C(=O)[C@@H]23)cc1	i	i	i	i	i
O=C(/C=C/c1ccco1)NC(=S)Nc1ccccn1	i	i	i	18*	i
SMILES	MrgX1 antagonist	MrgX1 ag	RGS4 pot	MrgX1 PAM	RGS4 inh
O=C(Nc1nc2ccccc2s1)C1CCN(S(=O)(=O)c2cc([N+](=O)[O-])ccc2Cl)CC1	-5.32*	i	i	i	i
CC(C)c1ccc(C2C3CSCC=C3C(C#N)=C(N)C2(C#N)C#N)cc1 (centres undefined)	i	i	-8.73*	i	i
COc1ccc(CCNc2oc(COc3ccc(Br)cc3)nc2C#N)cc1OC	i	i	-7.52*	i	i
CCc1ccc2nc(N(CCCN(C)C)C(=O)c3ccc(S(=O)(=O)N4CCCc5ccccc54)cc3)sc2c1	i	i	-7.31*	i	i
CCOC(=O)N1CCN(C(=O)CSCC(=O)Nc2nc(-c3ccccc3)cs2)CC1	i	i	i	i	i
NS(=O)(=O)c1cc(C(=O)NC2CCSc3ccccc32)ccc1Cl (centres undefined)	i	61.6*	i	i	i
CCOc1ccccc1/C=N/OCC(=O)NCc1ccc(F)cc1	i	i	i	i	i
CCNC(=O)Nc1ccc(-n2nc(C)c(C(=O)OCC)c2C)nc1	i	i	i	i	i
CC(C)NC[C@@H](O)c1ccc(O)c(O)c1	i	31.9*	i	i	i
O=C(/C=C/c1ccccc1)CC(O)(c1ccccc1)C(F)(F)C(F)F (centres undefined)	i	i	-8.9*	i	i
CC(C)[C@H](NC(=O)c1cc2cc(Cl)ccc2n1C)C(=O)N[C@@H](C(=O)O)c1ccccc1	i	i	i	i	i
CCCS(=O)(=O)N1CCN=C1SCc1cccnc1	i	i	i	i	i
Cc1ccc(/C=C2\SC(N3CCN(C(c4ccccc4)c4ccccc4)CC3)=NC2=O)o1	i	i	-9.4*	i	i
CCC(=O)c1cn(/C(=C\C(=O)OC(C)(C)C)CCC(OC)OC)cc1CC	i	i	i	i	i
COc1ccc(C(=O)Nc2ccnn2C2CCN(Cc3cnn(C)c3)CC2)cc1	i	i	i	i	i
Cc1ccc(-n2ncc3c2CCCC3NC(=O)CCc2cnccn2)cc1C (centres undefined)	i	i	i	i	i
O=c1c2ccc(Cl)cc2nc(-c2ccc([N+](=O)[O-])cc2)n1O	i	53.5*	i	i	i
COCCn1nnnc1C(c1cccs1)N1CCN(c2nc3ccccc3s2)CC1 (centres undefined)	i	i	i	i	i
Cc1ccc(CNc2nc(C)c(C(=O)N(C)C)s2)cc1	i	i	i	i	i
CCCCCCCCNC(=O)c1ccc(C)cc1	i	32.5*	i	i	i
COP(=O)(OC)c1nc(-c2ccc([N+](=O)[O-])cc2)oc1N1CCCCC1	i	33*	i	i	i
COCCNC(=O)C1(C)C=CC2(CCCCC2)N1C(=O)c1ccccc1 (centres undefined)	i	i	i	i	i
